Data: ChEMBL document CHEMBL1221284, “Development of 2-pyrrolidinyl-N-methyl pyrimidones as potent and orally bioavailable HIV integrase inhibitors” (Bioorg Med Chem Lett, 2010)

Legend:
[1] = test system: Human immunodeficiency virus 1; test: Antiviral activity against HIV1 3B infected in human MT4 cells assessed as inhibition of viral infections in presence of 10% fetal bovine serum; assay type: functional; conditions: Human immunodeficiency virus 1, 3B, read-out: CIC95
How it was run: (§1)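 Spread assay measuring inhibition of HIV-1 IIIb infection spread in MT-4 T-lymphoid cell culture. The medium held 10% fetal bovine serum for line 3 and 50% normal human serum for line 4. The readout is the 95% inhibitory concentration (CIC95).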

[2] = Terminal phase half life in rat at 3 mg/kg, po and 3 mg/kg, iv; assay type: ADME, organism-based; conditions: in vivo, read-out: beta t1/2 (converted)
How it was run: (§2)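 The iv dose was given in DMSO/PEG400/H2O (20–40–40%) and the oral dose in 1% methylcellulose. Terminal-phase plasma half-life was taken from the iv administration and AUC from the oral administration.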

[3] = AUC in rat at 3 mg/kg, po and 3 mg/kg, iv; assay type: ADME, organism-based; conditions: plasma; how it was run: as §2
[4] = Plasma clearance in rat at 3 mg/kg, po and 3 mg/kg, iv; assay type: ADME, organism-based; how it was run: as §2
[5] = molecular target: Human immunodeficiency virus type 1 integrase (Human immunodeficiency virus 1, UniProt Q7ZJM1); test: Inhibition of HIV 1 recombinant integrase
Human immunodeficiency virus type 1 integrase, sequence (Q7ZJM1 whole entry): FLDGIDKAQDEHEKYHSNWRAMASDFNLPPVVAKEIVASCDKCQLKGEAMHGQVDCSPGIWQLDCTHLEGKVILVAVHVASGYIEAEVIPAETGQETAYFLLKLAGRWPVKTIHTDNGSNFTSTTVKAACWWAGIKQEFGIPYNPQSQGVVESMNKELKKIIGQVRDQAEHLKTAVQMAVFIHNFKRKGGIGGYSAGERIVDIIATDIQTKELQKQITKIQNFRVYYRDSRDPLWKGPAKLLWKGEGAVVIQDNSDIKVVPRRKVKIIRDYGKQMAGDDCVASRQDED
How it was run: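 Recombinant HIV-1 integrase was pre-assembled on immobilized oligonucleotides. Inhibitor was added after assembly and washing. IC50 is the inhibitor concentration that reduces integrase activity by 50%.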

[6] = Oral bioavailability in rat at 3 mg/kg; assay type: ADME, organism-based; conditions: in vivo; how it was run: as §2
[7] = test system: Human immunodeficiency virus 1; test: Antiviral activity against HIV1 3B infected in human MT4 cells assessed as inhibition of viral infections in presence of 50 % normal human serum; assay type: functional; conditions: Human immunodeficiency virus 1, 3B, read-out: CIC95; how it was run: as §1
[8] = test system: Human immunodeficiency virus 1; test: Antiviral activity against HIV1 harboring integrase F121Y mutant relative to wild type
[9] = test system: Human immunodeficiency virus 1; test: Antiviral activity against HIV1 harboring integrase T66I and M154I double mutant relative to wild type; assay type: functional
[10] = test system: Human immunodeficiency virus 1; test: Antiviral activity against HIV1 harboring integrase T66/L74M and V151L double mutant relative to wild type; assay type: functional
[11] = test system: Human immunodeficiency virus 1; test: Antiviral activity against HIV1 harboring integrase V151I mutant relative to wild type; assay type: functional
[12] = test system: Human immunodeficiency virus 1; test: Antiviral activity against HIV1 harboring integrase N155S mutant relative to wild type; assay type: functional
Homo sapiens = species: Homo sapiens; test: Plasma protein binding in human; conditions: read-out: PPB (converted)
[13] = AUC in dog at 1 mg/kg, iv and 2 mg/kg, po; conditions: plasma
[14] = test system: Human immunodeficiency virus 1; test: Antiviral activity against HIV1 harboring integrase T125K and […] double mutant relative to wild type; assay type: functional
[15] = test system: Human immunodeficiency virus 1; test: Antiviral activity against HIV1 harboring integrase T66I and S153Y double mutant relative to wild type; assay type: functional
[16] = test system: Human immunodeficiency virus 1; test: Antiviral activity against HIV1 harboring integrase T125K mutant relative to wild type; assay type: functional
[17] = Terminal phase half life in dog at 1 mg/kg, iv and 2 mg/kg, po; conditions: in vivo, read-out: beta t1/2 (converted)
[18] = test system: Human immunodeficiency virus 1; test: Antiviral activity against HIV1 harboring integrase T66I mutant relative to wild type; assay type: functional
[19] = Oral bioavailability in dog at 1 mg/kg; assay type: ADME, organism-based, Canis lupus familiaris; conditions: in vivo; how it was run: as §2
[20] = Plasma protein binding in rat; assay type: ADME, cell-free; conditions: read-out: PPB (converted)
[21] = Metabolic stability in rat liver microsomes assessed as glucuronidation rate after 1 hr in presence of UDPGA; assay type: ADME, Microsome
How it was run: (§3)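 Rat liver microsomes (1 mg/mL) were incubated with test compound for 1 h. The cofactor was UDPGA for glucuronidation and NADPH for oxidation. Substrate loss was measured by LC/MS/MS and expressed as % of initial remaining.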

[22] = Metabolic stability in rat liver microsomes assessed as oxidation rate after 1 hr in presence of NADPH; assay type: ADME, Microsome; how it was run: as §3

half-life [2] [h] | AUC [3] [µM·h] | clearance [4] [mL/min/kg] | IC50 [5] [nM] | bioavailability [6] [%] | SMILES | IC95 [1] [nM] | IC95 [7] [nM] | further results
1.4 | 0.5 | 39 | 27 | 17 | CC(=O)N1C[C@@H](F)C[C@H]1c1nc(C(=O)NCc2ccc(F)c(C)c2)c(O)c(=O)n1C | 16 | 31 | 
7.4 | 1.2 | 9.9 | 20 | 10 | COC(=O)N1C[C@@H](F)C[C@H]1c1nc(C(=O)NCc2ccc(C)c(Cl)c2)c(O)c(=O)n1C | 16 | 63 | 
1.5 | 1.3 | 21 | 19 | 25 | COC(=O)N1C[C@@H](F)C[C@H]1c1nc(C(=O)NCc2ccc(F)c(Cl)c2)c(O)c(=O)n1C | 16 | 31 | 
 |  |  | 20 |  | Cn1c([C@@H]2C[C@H](F)CN2C2CC2)nc(C(=O)NCc2ccc(F)cc2)c(O)c1=O | 63 | 250 | 
 |  |  | 10 |  | Cn1c([C@@H]2C[C@H](F)CN2Cc2ccon2)nc(C(=O)NCc2ccc(F)cc2)c(O)c1=O | 156 | 625 | 
0.6 | 1.2 | 46 | 10 | 44 | COC(=O)N1C[C@@H](F)C[C@H]1c1nc(C(=O)NCc2ccc(F)cc2)c(O)c(=O)n1C | 31 | 63 | 
 |  |  | 10 |  | CN(C)C(=O)N1C[C@@H](F)C[C@H]1c1nc(C(=O)NCc2ccc(F)cc2)c(O)c(=O)n1C | 125 | 125 | 
 |  |  | 15 |  | Cn1c([C@@H]2C[C@H](F)CN2S(C)(=O)=O)nc(C(=O)NCc2ccc(F)cc2)c(O)c1=O | 31 | 125 | 
 |  | 64 | 9 | 16 | CN(C)S(=O)(=O)N1C[C@@H](F)C[C@H]1c1nc(C(=O)NCc2ccc(F)cc2)c(O)c(=O)n1C | 31 | 125 | 
0.2 | 2.3 | 77 | 10 | 18 | Cn1c([C@@H]2C[C@H](F)CN2C(=O)c2cnccn2)nc(C(=O)NCc2ccc(F)cc2)c(O)c1=O | 16 | 16 | 
1.6 | 0.2 | 138 | 21 | 19 | CN(C)C(=O)C(=O)N1C[C@@H](F)C[C@H]1c1nc(C(=O)NCc2ccc(F)cc2)c(O)c(=O)n1C | 16 | 16 | 
 | 4.5 | 21 | 23 |  | CN1C[C@@H](F)C[C@H]1c1nc(C(=O)NCc2ccc(F)cc2)c(O)c(=O)n1C | 63 | 125 | AUC [13]: 23.1 µM·h; half-life [17]: 3.7 h; bioavailability [19]: 116%

SMILES | half-life [2] [h] | AUC [3] [µM·h] | clearance [4] [mL/min/kg] | IC50 [5] [nM] | bioavailability [6] [%] | IC95 [1] [nM] | IC95 [7] [nM] | further results
CC(=O)N1C[C@@H](F)C[C@H]1c1nc(C(=O)NCc2ccc(C)c(Cl)c2)c(O)c(=O)n1C | 3 | 3.7 | 29 | 32 | 94 | 5 | 46 | Ratio IC50 [8]: 1.5; Ratio IC50 [9]: 0.8; Ratio IC50 [10]: 2.5; Ratio IC50 [11]: 1; Ratio IC50 [12]: 8; fraction unbound (Homo sapiens): 0.022; AUC [13]: 6.4 µM·h; Ratio IC50 [14]: 3.5; Ratio IC50 [15]: 0.8; Ratio IC50 [16]: 1; half-life [17]: 1.2 h; Ratio IC50 [18]: 1; bioavailability [19]: 80%
CC(=O)N1C[C@@H](F)C[C@H]1c1nc(C(=O)NCc2ccc(F)cc2)c(O)c(=O)n1C | 0.3 | 1.2 | 64 | 15 | 31 | 14 | 17 | fraction unbound [20]: 0.37; Ratio IC50 [9]: 2; Ratio IC50 [10]: 10; remaining at 1 h [21]: 43%; Ratio IC50 [12]: 15; fraction unbound (Homo sapiens): 0.21; Ratio IC50 [14]: 15; Ratio IC50 [15]: 5; remaining at 1 h [22]: 40%
CC(=O)N1C[C@@H](F)C[C@H]1c1nc(C(=O)NCc2ccc(F)c(Cl)c2)c(O)c(=O)n1C | 0.7 | 0.5 | 43 | 24 | 20 | 3 | 17 | Ratio IC50 [8]: 4; Ratio IC50 [9]: 3; Ratio IC50 [10]: 31; Ratio IC50 [11]: 1; Ratio IC50 [12]: 31; AUC [13]: 2.8 µM·h; Ratio IC50 [14]: 17; Ratio IC50 [15]: 3; Ratio IC50 [16]: 1; half-life [17]: 7.1 h; Ratio IC50 [18]: 2; bioavailability [19]: 34%
